# Rows were chosen to be rich in hits. Some 2.3% of all compounds tested hit in one or more screens of this group.
# TRPC4 block: TRPC4 (mouse) channel inhibition; Q9QUQ5; HEK293 TRPC4beta/mu-opioid, DAMGO-evoked Fluo4 calcium flux; active compounds read low; B-score at 10 µM; hit rate 0.39% among 300,000; AID 2247;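 active means B-score over 3 SD under the library average, no early fluorescence shift, positive overall ratio signal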
#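 Material: HEK293 cells with stable TRPC4beta plus mu-opioid receptor expression / Probe or stimulus: DAMGO in two steps, submaximal then maximal / Compound: single concentration per test compound / Technique: kinetic Fluo4 fluorescence imaging of calcium influx / Read-out: per-well B score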
# TRPC4 agonist: TRPC4 (mouse) channel activation; B-score at 10 µM; AID 2237; hit rate 0.49% among 310,000; HEK293 TRPC4beta/mu-opioid, Fluo4 calcium fluorescence; active compounds read high; Q9QUQ5;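 active means B-score above 5 SD of library B-scores, and initial fluorescence ratio not above library mean plus 5 SD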;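 further: positive B-score marks a calcium rise read as TRPC4 activation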
#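 Material: TRPC4beta and mu-opioid receptor HEK293 stable cells | Incubation: 45 min room-temperature Fluo4 loading, 110 s read | Detection: Kinetic Fluo4 calcium fluorescence | Measure: Integrated baseline-normalised fluorescence ratio, converted to per-well B score | Benchmarks: Low control buffer alone, high control maximal DAMGO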
# TRPC4 potent: allosterically enhances the mouse TRPC4 cation channel; Q9QUQ5; HEK293 TRPC4beta/mu-opioid, DAMGO EC20, Fluo-4 Ca2+ flux; active compounds read high; B-score at 10 µM; hit rate 0.42% among 310,000;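 active means B-score of calcium response area above 5 SD of library B-scores, with initial fluorescence ratio within 5 SD of library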;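 further: B-score of integrated fluorescence ratio over time as area under calcium response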
# TRPC6 activator: activates the mouse TRPC6 cation channel; HEK293-TRPC6 membrane potential dye fluorescence; active compounds read high; B-score at 10 µM; hit rate 0.13% among 310,000; AID 2550;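 active means B-score of the integrated fluorescence ratio above library mean plus 3 SD, and starting fluorescence ratio within library mean plus 5 SD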;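 further: higher score means more depolarization so channel activation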
# Target sequence (Q61143 whole entry, looked up): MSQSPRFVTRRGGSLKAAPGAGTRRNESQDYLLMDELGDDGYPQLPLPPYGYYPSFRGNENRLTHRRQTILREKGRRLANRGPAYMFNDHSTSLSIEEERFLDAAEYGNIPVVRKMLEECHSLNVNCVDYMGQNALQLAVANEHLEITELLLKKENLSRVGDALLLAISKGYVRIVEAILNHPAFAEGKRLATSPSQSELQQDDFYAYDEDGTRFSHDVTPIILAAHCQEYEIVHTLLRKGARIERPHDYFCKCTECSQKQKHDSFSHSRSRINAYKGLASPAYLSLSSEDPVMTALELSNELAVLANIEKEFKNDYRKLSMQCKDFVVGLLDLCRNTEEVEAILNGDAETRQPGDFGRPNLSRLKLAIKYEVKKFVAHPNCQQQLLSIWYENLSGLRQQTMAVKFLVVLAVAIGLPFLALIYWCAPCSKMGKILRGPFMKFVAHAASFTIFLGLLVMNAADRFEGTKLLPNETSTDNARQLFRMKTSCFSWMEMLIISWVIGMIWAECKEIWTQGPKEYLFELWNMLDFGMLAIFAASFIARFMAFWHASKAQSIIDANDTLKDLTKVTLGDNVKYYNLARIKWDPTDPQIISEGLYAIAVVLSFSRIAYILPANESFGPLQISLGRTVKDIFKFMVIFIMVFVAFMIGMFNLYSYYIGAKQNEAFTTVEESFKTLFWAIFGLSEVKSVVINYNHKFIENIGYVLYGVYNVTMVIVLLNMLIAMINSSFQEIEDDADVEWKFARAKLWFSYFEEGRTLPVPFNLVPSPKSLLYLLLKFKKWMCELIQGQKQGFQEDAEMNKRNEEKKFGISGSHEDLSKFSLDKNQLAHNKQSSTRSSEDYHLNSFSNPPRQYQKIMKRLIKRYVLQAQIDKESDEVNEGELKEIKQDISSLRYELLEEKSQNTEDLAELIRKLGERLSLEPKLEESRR
# TRPC6 inhibitor: inhibitors of mouse TRPC6 channel; B-score at 10 µM; Q61143; hit rate 1.1% among 310,000; HEK293-TRPC6, membrane potential dye, ACh-evoked depolarization; active compounds read low;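 active means B-score under library mean minus 3 SD, initial fluorescence not abnormally high, positive integrated signal ratio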;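 further: B-score derived from integrated fluorescence ratio over the kinetic read; more negative B-score means stronger inhibition of depolarization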
# TRPC4 spec 2: second check of whether TRPC6 inhibitors also affect mouse TRPC4. shares compounds with TRPC6 inhibitor. HEK293 TRPC4/MOR, membrane potential dye fluorescence; channel activated by saturating DAMGO dose. inhibition, % at 10 µM. hit rate 42% among 920;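 active means compounds whose fluorescence signal differed from control wells by over 3 SD, either direction, in both duplicate plates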
# TRPC4 spec: tests whether TRPC6 inhibitors also affect mouse TRPC4. shares compounds with TRPC6 inhibitor. HEK293 TRPC4/mu-opioid, membrane potential fluorescence. activity change, negative = inhibition, % at 10 µM. hit rate 61% among 920. AID 2777;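 active means rise or fall in signal beyond 3 SD of buffer-only wells in both replicate plates, either sign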;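 further: integrated kinetic ratio of fluorescence range over baseline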
# HEK293 MPD ctr 2-1: second check of TRPC6 inhibitor effects in parental HEK293 cells; shares compounds with TRPC6 inhibitor; parental HEK293 membrane potential dye fluorescence; maximal acetylcholine challenge after compound addition; signal change vs control, % at 10 µM; hit rate 31% among 920; AID 2779;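 active means membrane potential signal moving either way by over 3 SD of the maximum-effect control, in both duplicate plates, meaning non-specific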
# HEK293 MPD ctr-1: counter-screen for TRPC6 inhibitors: effect in parental HEK293 cells. shares compounds with TRPC6 inhibitor. parental HEK293 membrane potential dye fluorescence. membrane potential signal change, % at 10 µM. hit rate 60% among 920. AID 2780;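 active means membrane potential signal shifting up or down by more than 3 SD of buffer-only wells, on both duplicate plates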
# HEK293 MPD ctr-2: counter-screen for TRPC6 modulators: effect in parental HEK293 cells; hit rate 51% among 2,400; membrane potential signal change, % at 10 µM; membrane potential dye fluorescence; shares compounds with TRPC6 inhibitor;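 active means membrane potential signal moves up or down beyond 5 SD from buffer-only wells, on both duplicate plates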
# HEK293 MPD ctr 2-2: second counter-screen for TRPC6 modulators: effect in parental HEK293 cells | inhibition, % at 10 µM | membrane potential dye fluorescence; after compound, maximal acetylcholine stimulation | hit rate 14% among 2,400 | shares compounds with TRPC6 inhibitor;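 active means membrane potential signal drops by more than 5 SD from the mean control signal, in both duplicate plates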;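 further: plate controls were acetylcholine ECmax control wells for no effect and buffer only wells for full effect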
# TRPC4/MOR mod: tests whether TRPC6 modulators also affect mouse TRPC4 | percent change from control (negative = decrease, positive = increase), % at 10 µM | hit rate 69% among 2,400 | shares compounds with TRPC6 inhibitor | HEK293 TRPC4/mu-opioid, membrane potential fluorescence | AID 488927;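 active means membrane potential signal moved up or down beyond 5 SD of buffer control wells, in both duplicate plates, actives on both sides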;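 further: plate controls were assay buffer wells for no effect and DAMGO maximal-effect wells for full effect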
# TRPC4/MOR inh 2: second check of whether TRPC6 modulators also affect mouse TRPC4. shares compounds with TRPC6 inhibitor. AID 488928. hit rate 55% among 2,400. HEK293 TRPC4/mu-opioid, membrane potential dye fluorescence; stimulated with maximal-effect DAMGO. inhibition, % at 10 µM;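 active means drop in membrane potential signal beyond 5 SD of the control wells in both duplicate plates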;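 further: TRPC4 counter screen for TRPC6 hits run under conditions tuned for TRPC6 not TRPC4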
# TRPC6 block conf: mouse TRPC6 inhibitor confirmation; shares compounds with TRPC6 inhibitor; HEK293-TRPC6, membrane potential dye, ACh-evoked depolarization; inhibition, % at 10 µM; hit rate 43% among 3,300;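 active means fluorescence ratio falls more than 5 SD below the full-stimulation control mean, in both duplicate runs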;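 further: integrated fluorescence ratio of peak minus minimum over baseline after agonist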
# TRPC6 act conf: confirmation of mouse TRPC6 activators; shares compounds with TRPC6 inhibitor; HEK293-TRPC6 membrane potential dye fluorescence, FDSS; activation, % at 10 µM; hit rate 11% among 2,800; AID 488961;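 active means ratio signal rise beyond 5 SD above unstimulated control wells' mean, seen in both duplicate runs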;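 further: plate controls were buffer EC0 wells for no effect and acetylcholine ECmax response for full effect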
# Active calls of the source: *; i = inactive; . = not tested or not shown.
SMILES,TRPC4 block,TRPC4 agonist,TRPC4 potent,TRPC6 activator,TRPC6 inhibitor,HEK293 MPD ctr-2,HEK293 MPD ctr 2-2,TRPC4/MOR mod,TRPC4/MOR inh 2,TRPC6 block conf,TRPC6 act conf,others
Cc1n[nH]c(=O)c2c(NC(=O)COC(=O)Cc3ccc(Cl)cc3Cl)oc(C)c12,i,i,i,i,i,.,.,.,.,.,.,
COc1ccc2c(COC(=O)CCS(=O)(=O)c3ccc(C)cc3)cc(=O)oc2c1,i,i,i,i,-5.3*,i,i,i,i,i,i,
O=C(NC1CCN(Cc2ccccc2)CC1)C1COc2ccccc2O1 (centres undefined),i,i,i,i,-5.7*,104%*,86%*,12%*,29%*,72%*,.,
O=C1COc2ccc(NC(=O)c3ccccc3C(=O)O)cc2N1,i,i,i,i,i,.,.,.,.,.,.,
Cc1ccc(-n2nc(CN3CCOCC3)c(-c3ccccc3)c2N)cc1Cl,i,i,i,i,i,.,.,.,.,.,.,
Cc1cccc[n+]1CC(=O)N1c2ccccc2Sc2ccccc21,i,i,i,i,-11*,.,.,.,.,93%*,i,TRPC4 spec 2=i;TRPC4 spec=i;HEK293 MPD ctr 2-1=-12%*;HEK293 MPD ctr-1=i
CC(C)Cc1nnc(NC(=O)Cc2ccc([N+](=O)[O-])cc2)s1,i,i,i,i,i,.,.,.,.,.,.,
COC(=O)c1cc(OC)c(OC)cc1NC(=O)c1csc(C)c1,i,i,i,i,i,.,.,.,.,.,.,
CC1CCN(CCCNc2cc(NCCO)c([N+](=O)[O-])c3nonc23)CC1,i,i,i,i,-7.2*,.,.,.,.,57%*,i,TRPC4 spec 2=i;TRPC4 spec=-29%*;HEK293 MPD ctr 2-1=36%*;HEK293 MPD ctr-1=-454%*
Cc1ccc(S(=O)(=O)N2CCC(C(=O)NCCCN3CCOCC3)CC2)cc1C,i,i,i,i,i,.,.,.,.,.,.,
CN1CCN(c2ccc([N+](=O)[O-])cc2/C=N/NC(=O)c2ccc(F)cc2)CC1,i,i,i,i,-6*,-174%*,i,-34%*,i,i,i,
O=[N+]([O-])c1ccc(Oc2ccc(F)cc2)c2ccncc12,i,i,i,i,-5.1*,i,i,i,i,i,i,
C/C(N)=C(/C#N)C(=O)COC(=O)CC1CCCC1,i,i,i,i,i,.,.,.,.,.,.,
OCCNNC(=S)NC1CC2C=CC1C2 (centres undefined),i,i,i,i,i,.,.,.,.,.,.,
CCCCc1nnc(NC(=O)c2ccc3c(=O)n4c(nc3c2)CCC4)s1,i,i,i,i,-7.4*,.,.,.,.,i,i,TRPC4 spec 2=i;TRPC4 spec=-15%*;HEK293 MPD ctr 2-1=i;HEK293 MPD ctr-1=-130%*
Cc1onc(-c2c(Cl)cccc2Cl)c1C(=O)NCCc1ccc(S(N)(=O)=O)cc1,i,i,i,i,i,.,.,.,.,.,.,

# High-throughput results deposited in PubChem BioAssay by Johns Hopkins Ion Channel Center.
